Published values from different studies.
Matrix: plasma

SMILES	system	setting	half-life [h]
C[C@]1(O)CCCN(c2nc(Nc3ccc(S(=O)(=O)N[C@H]4CC[C@H](CN5CCN(c6ccc(C7CCC(=O)NC7=O)c(F)c6)CC5)CC4)cc3F)ncc2C(F)(F)F)C1 (some centres unmarked)	rat	intravenous, 2 mg/kg	6
C=CC(=O)N1CCC([C@@H]2CCNc3c(C(N)=O)c(-c4ccc(Oc5ccccc5)cc4)nn32)CC1	Sprague-Dawley rat	oral, 16 mg/kg	2.24
Cn1c(=O)c2[nH]cnc2n(C)c1=O	male Sprague-Dawley rat	intravenous, 11.25 mg/kg	4.81
CCOCC(=O)N1CCC[C@H](C(=O)NCc2nc(-c3ccc(C)nc3)cs2)C1	male Sprague-Dawley rat	oral, 3 mg/kg	1.9
Cc1cc(S(=O)(=O)N[C@H]2CC[C@H](CN3CCN(c4ccc(C5CCC(=O)NC5=O)c(Cl)c4)CC3)CC2)ccc1Nc1ncc(C(F)(F)F)c(N2CCC[C@](C)(O)C2)n1 (some centres unmarked)	rat	intravenous, 2 mg/kg	2.9
COc1cc(-c2cc(C(C)=O)n3ccccc23)c(OC)cc1Cn1ccnc1	male Sprague-Dawley rat	oral, 5 mg/kg	0.72
COc1nc(-c2cccc(-c3ccccc3)c2C)ccc1CNCCNC(=O)CCCCCCCCCCC(=O)N1CCN(CCNC(=O)c2cc3c(=O)n4cccc(C)c4nc3n(CCc3cccs3)c2=N)CC1	male Sprague-Dawley rat	oral, 40 mg/kg	6.8
COc1ccc(-c2coc3cc(O)cc(O)c3c2=O)cc1	rat	intravenous, 2 mg/kg	0.19
CCONC(=O)N1CCC[C@H](C(=O)NCc2nc(-c3ccc(C#N)cc3)cs2)C1	male Sprague-Dawley rat	intravenous, 1 mg/kg	2.2
CC(=O)O[C@@H]1CC[C@@]2(C)[C@@H](CC[C@]3(C)[C@@H]2C(=O)C=C2[C@@H]4[C@@H](C)[C@H](C)CC[C@]4(C)CC[C@]23C)[C@@]1(C)C(=O)O	female Wistar rat	oral, 1 mg/kg, single dose	9.9
Cc1cc(S(=O)(=O)NC2CC(N3CCN(CC4CCN(c5ccc6c(c5F)n(C)c(=O)n6C5CCC(=O)NC5=O)CC4)CC3)C2)ccc1Nc1ncc(C(F)(F)F)c(N2CCCC(C)(O)C2)n1 (centres unmarked)	rat	intravenous, 2 mg/kg	7.2
C[C@H]1Oc2cc(cnc2N)-c2c(nn(C)c2C#N)CN(C)C(=O)c2ccc(F)cc21	male Sprague-Dawley rat	oral, 10 mg/kg, single dose	8.82
C[C@]1(O)CCCN(c2nc(Nc3ccc(S(=O)(=O)N[C@@H]4CCN(CC5CCN(c6ccc(C7CCC(=O)NC7=O)cc6F)CC5)C[C@H]4F)cc3F)ncc2C(F)(F)F)C1 (some centres unmarked)	rat	intravenous, 2 mg/kg	5.1
COCC(=O)N1CCC[C@H](C(=O)NCc2nc(-c3ccc(C#N)cc3)cs2)C1	male Sprague-Dawley rat	oral, 3 mg/kg	2.4
